Results reported in ChEMBL document CHEMBL1142985, “Antineoplastic agents. 550. Synthesis of 10b(s)-epipancratistatin from (+)-narciclasine” (2007).
In brackets after ≈: the same amount, converted by molar mass.

Key:
Assay type in all cases: functional
BXPC-3 = assay: Growth inhibition of human BXPC3 cells after 48 hrs; settings: BXPC-3, 48 h
Outline: (§1)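 NCI sulforhodamine B assay. Cells in 5% fetal bovine serum/RPMI1640 seeded, grown 24 h, then exposed to serial compound dilutions for 48 h. Fixed with trichloroacetic acid, stained with sulforhodamine B, optical density read on a plate reader. GI50 taken as the concentration causing a 50% reduction in net protein increase.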

MCF7 = assay: Growth inhibition of human MCF7 cells after 48 hrs; settings: MCF7, 48 h; outline: as §1
NCI-H460 = assay: Growth inhibition of human NCI-H460 cells after 48 hrs; settings: NCI-H460, 48 h; outline: as §1
SF-268 = assay: Growth inhibition of human SF268 cells after 48 hrs; settings: SF-268, 48 h; outline: as §1
KM-20L2 = assay: Growth inhibition of human KM20L2 cells after 48 hrs; settings: KM-20L2, 48 h; outline: as §1
DU-145 = assay: Growth inhibition of human DU145 cells after 48 hrs; settings: DU-145, 48 h; outline: as §1
P388 = assay: Growth inhibition of murine P388 cells after 48 hrs; settings: Mus musculus, P388, 48 h; read-out: ED50 (the source's name)
Outline: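 Mouse leukemia P388 cells held 24 h in 10% horse serum/Fisher medium, then incubated 48 h with serial compound dilutions. Cell numbers counted on a Coulter particle counter; ED50 taken as the concentration giving 50% growth inhibition.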

GI50 (BXPC-3) | GI50 (MCF7) | GI50 (NCI-H460) | GI50 (DU-145) | EC50 (P388) | Compound | GI50 (SF-268) | GI50 (KM-20L2)
> 10 µg/mL | > 10 µg/mL | > 10 µg/mL | > 10 µg/mL | > 10 µg/mL | CC(=O)O[C@@H]1[C@@H](OC(C)=O)[C@H](O)[C@@]2(O)c3cc4c(c(O)c3C(=O)N[C@H]2[C@@H]1OC(C)=O)OCO4 | > 10 µg/mL | > 10 µg/mL
> 1 µg/mL | > 1 µg/mL | > 1 µg/mL | > 1 µg/mL | > 1 µg/mL | CC(=O)O[C@H]1[C@@H](OC(C)=O)[C@@H]2NC(=O)c3c(cc4c(c3O)OCO4)[C@@]23OC(=S)O[C@H]3[C@@H]1OC(C)=O | > 1 µg/mL | > 1 µg/mL
1.8 µg/mL (≈ 3.65 µM) | 2 µg/mL (≈ 4.05 µM) | 1.3 µg/mL (≈ 2.63 µM) | 1.4 µg/mL (≈ 2.84 µM) | 0.2 µg/mL (≈ 0.405 µM) | CC(=O)O[C@@H]1[C@@H](OC(C)=O)[C@H](OC(C)=O)[C@H]2c3cc4c(c(O)c3C(=O)N[C@H]2[C@@H]1OC(C)=O)OCO4 | 3 µg/mL (≈ 6.08 µM) | 1.8 µg/mL (≈ 3.65 µM)
> 1 µg/mL | > 1 µg/mL | > 1 µg/mL | > 1 µg/mL | > 1 µg/mL | CC(=O)O[C@@H]1[C@@H](OC(C)=O)[C@H](O)[C@H]2c3cc4c(c(O)c3C(=O)N[C@H]2[C@@H]1OC(C)=O)OCO4 | > 1 µg/mL | > 1 µg/mL
> 10 µg/mL | > 10 µg/mL | > 10 µg/mL | > 10 µg/mL | > 10 µg/mL | COC(=O)C(=O)Oc1c2c(cc3c1C(=O)N(C(=O)C(=O)OC)[C@H]1[C@H](OC(C)=O)[C@H](OC(C)=O)[C@@H](OC(C)=O)[C@H](OC(C)=O)[C@@]31OC(=O)C(=O)OC)OCO2 | > 10 µg/mL | > 10 µg/mL
14.4 µg/mL (≈ 28.3 µM) | 5.2 µg/mL (≈ 10.2 µM) | > 10 µg/mL | 4.3 µg/mL (≈ 8.44 µM) | 1.7 µg/mL (≈ 3.34 µM) | CC(=O)Oc1c2c(cc3c1C(=O)N[C@H]1[C@H](OC(C)=O)[C@H](OC(C)=O)[C@@H](OC(C)=O)[C@H](O)[C@@]31O)OCO2 | 9.9 µg/mL (≈ 19.4 µM) | 3.6 µg/mL (≈ 7.07 µM)
> 10 µg/mL | > 10 µg/mL | > 10 µg/mL | > 10 µg/mL | 8.9 µg/mL (≈ 16.1 µM) | CC(=O)Oc1c2c(cc3c1C(=O)N[C@H]1[C@H](OC(C)=O)[C@H](OC(C)=O)[C@@H](OC(C)=O)[C@H](OC(C)=O)[C@@]31O)OCO2 | > 10 µg/mL | > 10 µg/mL
0.011 µg/mL (≈ 0.0254 µM) | 0.06 µg/mL (≈ 0.138 µM) | 0.033 µg/mL (≈ 0.0761 µM) | 0.028 µg/mL (≈ 0.0646 µM) | 0.013 µg/mL (≈ 0.03 µM) | CC(=O)O[C@@H]1[C@H](OC(C)=O)[C@@H](OC(C)=O)C=C2c3cc4c(c(O)c3C(=O)N[C@H]21)OCO4 | 0.16 µg/mL (≈ 0.369 µM) | 0.051 µg/mL (≈ 0.118 µM)
3.1 µg/mL (≈ 6.28 µM) | 4.9 µg/mL (≈ 9.93 µM) | 2.9 µg/mL (≈ 5.88 µM) | 1.5 µg/mL (≈ 3.04 µM) | 1.5 µg/mL (≈ 3.04 µM) | CC(=O)O[C@H]1[C@@H](OC(C)=O)[C@@H]2NC(=O)c3c(cc4c(c3O)OCO4)[C@@]23OC(=O)O[C@H]3[C@@H]1OC(C)=O | 7.5 µg/mL (≈ 15.2 µM) | 2.8 µg/mL (≈ 5.68 µM)
0.16 µg/mL (≈ 0.337 µM) | 0.088 µg/mL (≈ 0.185 µM) | 0.28 µg/mL (≈ 0.589 µM) | 0.023 µg/mL (≈ 0.0484 µM) | 0.027 µg/mL (≈ 0.0568 µM) | CC(=O)Oc1c2c(cc3c1C(=O)N[C@@H]1C3=C[C@H](OC(C)=O)[C@@H](OC(C)=O)[C@H]1OC(C)=O)OCO2 | 0.055 µg/mL (≈ 0.116 µM) | 0.043 µg/mL (≈ 0.0904 µM)

Compound | GI50 (BXPC-3) | GI50 (MCF7) | GI50 (NCI-H460) | GI50 (DU-145) | EC50 (P388) | GI50 (SF-268) | GI50 (KM-20L2)
O=C1N[C@H]2[C@H](O)[C@H](O)[C@@H](O)[C@H](O)[C@H]2c2cc3c(c(O)c21)OCO3 | 0.32 µg/mL (≈ 0.984 µM) | 0.27 µg/mL (≈ 0.83 µM) | 0.23 µg/mL (≈ 0.707 µM) | 0.21 µg/mL (≈ 0.646 µM) | 0.14 µg/mL (≈ 0.43 µM) | 0.26 µg/mL (≈ 0.799 µM) | 0.31 µg/mL (≈ 0.953 µM)
O=C1N[C@@H]2C(=C[C@H](O)[C@@H](O)[C@H]2O)c2cc3c(c(O)c21)OCO3 [NARCICLASINE] | 0.0035 µg/mL (≈ 0.0114 µM) | 0.0032 µg/mL (≈ 0.0104 µM) | 0.0084 µg/mL (≈ 0.0273 µM) | 0.0032 µg/mL (≈ 0.0104 µM) | 0.0012 µg/mL (≈ 0.00391 µM) | 0.0031 µg/mL (≈ 0.0101 µM) | 0.0032 µg/mL (≈ 0.0104 µM)
O=C1N[C@H]2[C@H](O)[C@H](O)[C@@H](O)[C@H](O)[C@@H]2c2cc3c(c(O)c21)OCO3 [PANCRATISTATIN] | 0.02 µg/mL (≈ 0.0615 µM) | 0.023 µg/mL (≈ 0.0707 µM) | 0.032 µg/mL (≈ 0.0984 µM) | 0.015 µg/mL (≈ 0.0461 µM) | 0.017 µg/mL (≈ 0.0523 µM) | 0.014 µg/mL (≈ 0.043 µM) | 0.025 µg/mL (≈ 0.0769 µM)
